# According to ChEMBL document CHEMBL1137631, “Artemisinin-resistant mutants of Toxoplasma gondii have altered calcium homeostasis” (Antimicrob Agents Chemother, 2007):
# Active and inactive are the calls of the source. The rule behind the calls is not given here.
# Columns and labels:
# Assay type in all cases: functional, organism-based
# Toxoplasma gondii [1] = test: Antiparasitic activity against Toxoplasma gondii ATCC 50839 infected in HFF cells after 72 hrs by beta-galactosidase reporter gene assay
# In short: (§1)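 Tachyzoites inoculated into HFF monolayers, quadruplicate wells per sample; compounds 10 nM to 100 μM for 3 days at 37°C. Monolayers lysed 10 min at 50°C (HEPES pH 8.0, Triton X-100, DTT), then phosphate buffer pH 7.3 added, chlorophenol red-β-D-galactopyranoside substrate, A570 read.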
# Toxoplasma gondii [2] = test: Induction of […] MIC2 protein secretion in artemisinin-resistant Toxoplasma gondii STL500-10A at 10 uM treated for 10 mins by Western blot
# In short: (§2)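 Freshly egressed parasites in DMEM/HEPES with 3% FBS, treated 10 min at 18°C (1% ethanol vehicle), then 2 min at 37°C to secrete, chilled, centrifuged at 400 × g. Supernatant and pellet resolved by 15% SDS-PAGE, Western blotted with rabbit anti-MIC2 (1:10,000) and anti-β-galactosidase (1:300) antibodies.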
# Toxoplasma gondii [3] = test: Increase in intracellular calcium level in Toxoplasma gondii ATCC 50839 at 1 uM by fura-2-AM dye based fluorimetric method
# In short: (§3)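 Freshly harvested tachyzoites loaded with 5.2 μM fura-2-AM in HEPES-buffered saline pH 7.4 plus 1.5% sucrose, 30 min at 26°C, washed; 2×10^7 cells/ml, room temperature, no extracellular calcium (1 mM EGTA). Excitation 340/380 nm, emission 510 nm; [Ca2+]i calibrated with Ca2+-EGTA buffers after background subtraction; three independent experiments.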
# Toxoplasma gondii [4] = test: Induction of […] MIC2 protein secretion in artemisinin-resistant Toxoplasma gondii KN200-1 at 10 uM treated for 10 mins by Western blot; in short: as §2
# Toxoplasma gondii [5] = test: Increase in intracellular calcium level in artemisinin-resistant Toxoplasma gondii KN200-1 at 1 uM by fura-2-AM dye based fluorimetric method; in short: as §3
# Toxoplasma gondii [6] = test: Induction of […] MIC2 protein secretion in Toxoplasma gondii ATCC 50839 at 10 uM treated for 10 mins by Western blot; in short: as §2
# Toxoplasma gondii [7] = test: Increase in intracellular calcium level in artemisinin-resistant Toxoplasma gondii STL500-10A at 1 uM by fura-2-AM dye based fluorimetric method; in short: as §3
# Toxoplasma gondii [8] = test: Increase in intracellular calcium level in artemisinin-resistant Toxoplasma gondii STL500-10A at 1 uM by fura-2-AM dye based fluorimetric method in presence of extracellular calcium
# In short: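 Freshly harvested tachyzoites loaded with 5.2 μM fura-2-AM in HEPES-buffered saline pH 7.4 plus 1.5% sucrose, 30 min at 26°C, washed; 2×10^7 cells/ml, room temperature, 1 mM extracellular CaCl2. 340/380 nm excitation ratio, 510 nm emission; [Ca2+]i calibrated with Ca2+-EGTA buffers; three independent experiments.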
# Toxoplasma gondii [9] = test: Increase in intracellular calcium level in artemisinin-resistant Toxoplasma gondii KN200-6 at 1 uM by fura-2-AM dye based fluorimetric method; in short: as §3
# Toxoplasma gondii [10] = test: Induction of […] MIC2 protein secretion in artemisinin-resistant Toxoplasma gondii KN200-6 at 10 uM treated for 10 mins by Western blot; in short: as §2
# Toxoplasma gondii [11] = test: Induction of […] MIC2 protein secretion in artemisinin-resistant Toxoplasma gondii A2
# Toxoplasma gondii [12] = test: Antiparasitic activity against artemisinin-resistant Toxoplasma gondii KN200-1 infected in HFF cells after 72 hrs by beta-galactosidase reporter gene assay; in short: as §1
# Toxoplasma gondii [13] = test: Increase in intracellular calcium level in artemisinin-resistant Toxoplasma gondii STL500-10A at 20 uM by fura-2-AM dye based fluorimetric method; in short: as §3
# Toxoplasma gondii [14] = test: Antiparasitic activity against artemisinin-resistant Toxoplasma gondii STL500-10A infected in HFF cells after 72 hrs by beta-galactosidase reporter gene assay; in short: as §1
# Toxoplasma gondii [15] = test: Increase in intracellular calcium level in Toxoplasma gondii ATCC 50839 at 20 uM by fura-2-AM dye based fluorimetric method; in short: as §3
# Toxoplasma gondii [16] = test: Increase in intracellular calcium level in artemisinin-resistant Toxoplasma gondii KN200-6 at 20 uM by fura-2-AM dye based fluorimetric method; in short: as §3
# Toxoplasma gondii [17] = test: Antiparasitic activity against artemisinin-resistant Toxoplasma gondii KN200-6 infected in HFF cells after 72 hrs by beta-galactosidase reporter gene assay; in short: as §1
# Toxoplasma gondii [18] = test: Increase in intracellular calcium level in artemisinin-resistant Toxoplasma gondii KN200-1 at 20 uM by fura-2-AM dye based fluorimetric method; in short: as §3
# [19] = Toxoplasma gondii, ATCC 50839, HFF, 72 h, read-out: EC50
# [20] = Toxoplasma gondii, KN200-1, HFF, 72 h, read-out: EC50
# [21] = Toxoplasma gondii, STL500-10A, HFF, 72 h, read-out: EC50
# [22] = Toxoplasma gondii, KN200-6, HFF, 72 h, read-out: EC50
smiles,measurement,setting,value
C[C@H]1[C@H](N2CCS(=O)(=O)CC2)O[C@@H]2O[C@@]3(C)CC[C@H]4[C@H](C)CC[C@@H]1[C@@]24OO3 [ARTEMIFONE],EC50,Toxoplasma gondii [1]; [19],30 nM
C/C=C(/C)C(=O)O[C@H]1C(C)=C2[C@H]([C@@H]1OC(=O)CCCCCCC)[C@@](C)(OC(C)=O)C[C@H](OC(=O)CCC)[C@@]1(O)[C@H]2OC(=O)[C@@]1(C)O,Activity,Toxoplasma gondii [2],Active
same,Activity,Toxoplasma gondii [3],Active
same,Activity,Toxoplasma gondii [4],Active
same,Activity,Toxoplasma gondii [5],Active
same,Activity,Toxoplasma gondii [6],Active
same,Activity,Toxoplasma gondii [7],Active
same,Activity,Toxoplasma gondii [8],Active
same,Activity,Toxoplasma gondii [9],Active
same,Activity,Toxoplasma gondii [10],Active
same,Activity,Toxoplasma gondii [11],Active
C[C@@H]1CC[C@H]2[C@@H](C)C(=O)O[C@@H]3O[C@@]4(C)CC[C@@H]1[C@]32OO4 [ARTEMISININ],EC90,"Toxoplasma gondii [12]; Toxoplasma gondii, KN200-1, HFF, 72 h",6850 nM
same,EC50,Toxoplasma gondii [12]; [20],1730 nM
same,Activity,Toxoplasma gondii [13],Active
same,EC90,"Toxoplasma gondii [14]; Toxoplasma gondii, STL500-10A, HFF, 72 h",4770 nM
same,EC50,Toxoplasma gondii [14]; [21],1800 nM
same,Activity,Toxoplasma gondii [15],Active
same,Activity,Toxoplasma gondii [16],Active
same,EC90,"Toxoplasma gondii [17]; Toxoplasma gondii, KN200-6, HFF, 72 h",8550 nM
same,EC50,Toxoplasma gondii [17]; [22],1510 nM
same,Activity,Toxoplasma gondii [11],inactive
same,Activity,Toxoplasma gondii [18],Active
same,EC90,"Toxoplasma gondii [1]; Toxoplasma gondii, ATCC 50839, HFF, 72 h",1240 nM
same,EC50,Toxoplasma gondii [1]; [19],800 nM
C[C@@H]1CC[C@H]2[C@H](C)CO[C@@H]3O[C@@]4(C)CC[C@@H]1[C@]32OO4 [9-EPI-10-DEOXOARTEMISININ],EC50,Toxoplasma gondii [12]; hff,Active
same,EC50,Toxoplasma gondii [14]; hff,Active
same,EC50,Toxoplasma gondii [17]; hff,Active
CCc1nc(N)nc(N)c1-c1ccc(Cl)cc1 [PYRIMETHAMINE],EC50,Toxoplasma gondii [12]; [20],290 nM
same,EC50,Toxoplasma gondii [14]; [21],240 nM
same,EC50,Toxoplasma gondii [17]; [22],270 nM
same,EC50,Toxoplasma gondii [1]; [19],210 nM
C[C@@H]1CC[C@H]2[C@@H](C)C(=O)O[C@@H]3O[C@@]4(C)CC[C@@H]1[C@]32O4 [DEOXYARTEMISININ],EC50,Toxoplasma gondii [12]; hff,Not Active
same,EC50,Toxoplasma gondii [14]; hff,Not Active
same,EC50,Toxoplasma gondii [17]; hff,Not Active
same,EC50,Toxoplasma gondii [1]; hff,Not Active
O=c1[nH]c(=O)n([C@H]2C[C@H](O)[C@@H](CO)O2)cc1F [FLOXURIDINE],EC50,Toxoplasma gondii [12]; [20],1130 nM
same,EC50,Toxoplasma gondii [14]; [21],960 nM
same,EC50,Toxoplasma gondii [17]; [22],1190 nM
same,EC50,Toxoplasma gondii [1]; [19],910 nM
